# Rows were chosen to be rich in hits. Some 3.7% of all compounds tested hit in one or more screens of this group.
# KCNK9 inh: inhibitors of human KCNK9 two-pore domain potassium channel; HEK293 KCNK9, FluxOR thallium flux fluorescence; active compounds read low; B-score at 10 µM; hit rate 1.2% among 310,000; AID 488922;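 active = ratio B-score over 3 SD below the library mean, with starting fluorescence within 5 SD of its mean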;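 note: negative B-score means less thallium flux so channel inhibition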
# KCNQ1 block: blocks the human KCNQ1 potassium channel; P51787; CHO-K1 KCNQ1, FluxOR thallium flux fluorescence; active compounds read high; B-score at 10 µM; hit rate 1.3% among 310,000; AID 2642;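 active = compounds whose thallium flux B-score, printed positive for inhibition, exceeds three library SD while starting fluorescence stays within three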;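 note: channel opened by potassium depolarization with thallium stimulus after 20 min compound exposure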
# Kir21 inh: blocks the mouse Kir2.1 inward-rectifier potassium channel | P35561 | HEK293-Kir2.1, FluxOR thallium flux fluorescence; active compounds read low | B-score at 10 µM | hit rate 0.85% among 310,000;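 active = fluorescence ratio B-score at or below minus 3 SD of library scores, with starting-brightness B-score within 2 SD, cut at about -4.2 in these data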;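 note: channel flux triggered by added potassium and thallium sulfate stimulus; B-score of peak minus minimum fluorescence over baseline after thallium stimulus; more negative B-score means stronger Kir2.1 block with less thallium influx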
# KCNK3 inh: human KCNK3 channel inhibition, primary screen | CHO-KCNK3 thallium flux, FluxOR fluorescence; active compounds read low | B-score at 10 µM | AID 602410 | hit rate 0.84% among 340,000;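 active = B-score under library mean minus 4 SD, starting fluorescence ratio at most library mean plus 5 SD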;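 note: more negative B-score means stronger inhibition of thallium flux through KCNK3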
# hERG rescue: shields human hERG channel from block by proarrhythmic agents. Q12809. CHO-hERG, FluxOR thallium flux, dofetilide IC70 present. activation (rescue from dofetilide block), less the hit threshold, % at 10 µM. hit rate 0.51% among 310,000. AID 1511;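 active = activation above the mean of controls blocked by dofetilide plus 5 SD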;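 note: thallium influx through hERG after potassium depolarization seen as dye fluorescence rise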
# Target sequence (Q12809 whole entry, looked up): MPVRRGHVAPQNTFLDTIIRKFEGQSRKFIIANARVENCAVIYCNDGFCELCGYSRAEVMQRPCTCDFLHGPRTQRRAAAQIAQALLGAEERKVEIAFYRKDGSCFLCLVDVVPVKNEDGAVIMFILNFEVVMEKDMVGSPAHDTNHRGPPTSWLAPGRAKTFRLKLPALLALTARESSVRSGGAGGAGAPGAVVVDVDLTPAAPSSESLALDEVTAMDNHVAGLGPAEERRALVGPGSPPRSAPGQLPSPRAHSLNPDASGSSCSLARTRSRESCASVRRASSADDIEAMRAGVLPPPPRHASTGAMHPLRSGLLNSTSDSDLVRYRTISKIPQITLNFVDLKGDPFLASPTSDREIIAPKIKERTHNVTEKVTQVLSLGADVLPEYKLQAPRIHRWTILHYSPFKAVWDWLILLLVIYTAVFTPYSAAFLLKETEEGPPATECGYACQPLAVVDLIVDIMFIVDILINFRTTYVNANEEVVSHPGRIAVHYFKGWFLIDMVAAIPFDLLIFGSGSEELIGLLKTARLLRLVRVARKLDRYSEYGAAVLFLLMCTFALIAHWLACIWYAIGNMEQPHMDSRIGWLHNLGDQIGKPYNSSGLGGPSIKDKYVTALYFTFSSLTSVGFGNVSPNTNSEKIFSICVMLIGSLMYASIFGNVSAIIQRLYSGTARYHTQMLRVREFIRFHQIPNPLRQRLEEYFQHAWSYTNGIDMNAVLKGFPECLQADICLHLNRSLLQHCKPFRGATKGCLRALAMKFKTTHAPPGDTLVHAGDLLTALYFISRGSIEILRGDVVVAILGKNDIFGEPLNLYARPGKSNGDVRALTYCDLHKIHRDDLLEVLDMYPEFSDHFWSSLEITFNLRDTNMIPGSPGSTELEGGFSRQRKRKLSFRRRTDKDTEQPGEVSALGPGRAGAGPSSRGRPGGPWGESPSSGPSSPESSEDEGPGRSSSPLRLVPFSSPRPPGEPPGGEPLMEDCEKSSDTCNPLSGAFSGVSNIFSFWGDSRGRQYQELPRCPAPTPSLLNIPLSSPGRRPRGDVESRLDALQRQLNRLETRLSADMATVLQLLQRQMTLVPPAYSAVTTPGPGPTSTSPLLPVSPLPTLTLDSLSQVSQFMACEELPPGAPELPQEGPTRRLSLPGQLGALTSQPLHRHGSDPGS
# KCNQ1 act: human KCNQ1 channel potentiation or activation. P51787. CHO-K1 KCNQ1, thallium flux FluxOR fluorescence; active compounds read high. B-score at 10 µM. hit rate 0.35% among 310,000;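 active = fluorescence ratio B-score, a plate-corrected score, at least three library SD, with initial intensity B-score within 5 SD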
#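 Test system: CHO-K1 cells stably expressing KCNQ1 / Medium: assay buffer / Also added: depolarizing K+/Tl+ stimulus, K2SO4 and Tl2SO4 each 12.5 mM in 5x stock / Incubation: 90 min dye loading and 20 min compound exposure, both at room temperature / Signal: thallium influx via FluxOR fluorescence, kinetic imaging / Evaluation: B score of baseline-normalized fluorescence ratio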
# KCNK9 inh conf: confirmation of human KCNK9 potassium channel inhibitors. hit rate 43% among 4,900. HEK293 KCNK9 cells, FluxOR thallium flux fluorescence. inhibition, % at 10 µM. AID 492992. shares compounds with KCNK9 inh;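 active = thallium signal inhibited by more than 5 SD of the compound-free buffer control wells, on both duplicate plates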;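 note: 0% = assay buffer control wells without compound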
# Kir2-1 spec: mouse Kir2.1 off-target activity of KCNK9 modulators; shares compounds with KCNK9 inh; Kir2.1 cells, FluxOR thallium flux fluorescence; inhibition, % at 10 µM; hit rate 4% among 4,900;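 active = thallium signal drop more than 5 SD beyond the mean of the no-compound control wells, seen in both duplicate plates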;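 note: signal is fluorescence rise after thallium addition divided by baseline fluorescence; plate controls were assay buffer only for no effect and full block by chlorpromazine control for full effect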
# KCNK9 uninduced: second check of KCNK9 modulator effects in non-induced HEK293 cells | shares compounds with KCNK9 inh | FluxOR thallium flux | hit rate 40% among 4,900 | inhibition, % at 10 µM;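 active = thallium signal drop beyond 5 SD of the untreated control mean, on both duplicate plates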;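 note: plate controls were buffer only IC0 wells for no effect and SID17386958 at its maximal inhibitory level for full effect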
# * marks the source's active call; other numbers are inactive results; i = inactive; nt = no result given.
SMILES,KCNK9 inh,KCNQ1 block,Kir21 inh,KCNK3 inh,hERG rescue,KCNQ1 act,KCNK9 inh conf,Kir2-1 spec,KCNK9 uninduced
COc1ccc(C)cc1N(C(=O)c1ccccc1)c1nc2ccccc2s1,-10*,i,0.07,i,-4,i,42%*,i,32%*
O=C(c1cnn2c(C(F)(F)F)cc(-c3ccccc3)nc12)N1CCCCC1c1cccnc1 (stereo not drawn),i,i,0.01,i,-3,i,nt,nt,nt
O=C(COc1ccc2ccccc2c1)Nc1cccc2cccnc12,-8.7*,i,1.7,i,-13,i,46%*,i,39%*
CCCc1ccc(OCc2ccc(C(=O)N/N=C/c3cccnc3)o2)cc1,i,i,0.33,i,-6,i,nt,nt,nt
COc1ccc(S(=O)(=O)N2CC3CCCN3c3ccc(C(F)(F)F)cc32)cc1 (stereo not drawn),-18*,i,-0.35,i,-3,i,72%*,i,44%*
Cc1ccccc1Cn1nc(C)c(NC(=O)c2noc3c2CCc2ccccc2-3)c1C,i,i,-0.05,i,-12,i,i,i,i
O=C(COc1cccnc1[N+](=O)[O-])NCc1ccccc1,i,i,0.63,i,-6,i,nt,nt,nt
Cc1ccc(S(=O)(=O)N2CCCC2)cc1C(=O)NCC(C)(C)N1CCOCC1,nt,nt,nt,i,nt,nt,nt,nt,nt
COC(=O)CCN(C(=O)c1cc([N+](=O)[O-])cc([N+](=O)[O-])c1)c1ccccn1,i,i,-0.32,i,-5,i,nt,nt,nt
C/C(=N/NC(=O)CNC(=O)c1cccs1)c1ccco1,i,i,0.62,i,2,i,nt,nt,nt
CCSc1nc(N2CCCCC2)c2c(c1C#N)CCCC2,-12*,i,0.11,i,-12,i,57%*,i,46%*
O=S(=O)(N1CCOCC1)n1nnc2ccccc21,i,i,-0.02,i,-1,i,nt,nt,nt
Fc1ccccc1-c1csc(=Nc2cccnc2)n1CCCn1ccnc1,i,i,-1.1,i,-11,i,nt,nt,nt
CC(NC(=O)C12CC3CC(CC(O)(C3)C1)C2)c1ccc(Cl)cc1Cl (stereo not drawn),i,i,0.45,i,-6,i,nt,nt,nt
COc1ccc(OC)c(C(=O)CSc2nccc(-c3ccc(Br)cc3)n2)c1,-9.4*,i,-0.65,i,-6,i,i,i,28%*
CC(=O)C[C@@H](O)CC(=O)[C@@H]1OC(=O)CCCCCCCc2ccccc21,nt,nt,nt,i,nt,nt,nt,nt,nt
CC(C)(C)C(=O)Nc1sc(-c2ccccc2)cc1C(=O)O,i,i,-0.35,i,-9,i,nt,nt,nt
CCc1ccc(-c2cc(C)no2)cc1S(=O)(=O)NCCCN1CCN(c2ccccc2)CC1,i,i,-0.43,i,-7,i,nt,nt,nt
Cc1nc(CSc2nsc(/C=C/N(C)C)c2C#N)cs1,i,i,-0.63,i,-9,i,nt,nt,nt
Cc1cccc(CN2CCC(n3nccc3NC(=O)CCCc3ccccc3)CC2)n1,i,i,-2.4,i,-4,i,nt,nt,nt
CC1CCN(S(=O)(=O)c2ccc(NC(=O)c3ccncc3)cc2)CC1,i,i,1.6,i,-13,i,nt,nt,nt
COc1ccc(S(=O)(=O)NCc2cccnc2)cc1C,i,i,-0.97,i,0,i,nt,nt,nt
COc1ccc(C2Nc3ccccc3C(=O)N2Cc2ccco2)cc1COc1ccccc1F (stereo not drawn),-9*,i,-1.2,i,-7,i,46%*,i,34%*
CCc1cccc(CC)c1NC(=O)COC(=O)c1cccc(S(=O)(=O)N2CCc3ccccc3C2)c1,-9.1*,i,-2.6,i,-7,i,56%*,i,34%*
CCN(CC(=O)Nc1c(F)cccc1F)C(=O)c1ccc(OCC(=O)N2CCOCC2)c(OC)c1,nt,nt,nt,i,nt,nt,nt,nt,nt
SMILES,KCNK9 inh,KCNQ1 block,Kir21 inh,KCNK3 inh,hERG rescue,KCNQ1 act,KCNK9 inh conf,Kir2-1 spec,KCNK9 uninduced
CCN(CC)S(=O)(=O)c1cccc(-c2nnc(SCC(=O)c3cc(C)n(C)c3C)o2)c1,i,i,-0.7,i,1,i,nt,nt,nt
O=C(N/N=C/c1cccnc1)c1ccccc1OCc1cccc(Br)c1,i,i,0.15,i,-11,i,nt,nt,nt
CCOc1ccccc1NC(=O)CSc1nnc(-c2ccccc2Cl)n1Cc1ccco1,-10*,i,-2.2,i,-7,i,53%*,i,36%*
Cc1ccc(N(Cc2ccccc2)C(=O)CN2C(=O)NC3(CCCC3)C2=O)cc1,i,i,0.01,i,-2,i,nt,nt,nt
CSCCC(NS(=O)(=O)c1ccc(C)cc1)C(=O)N1CCN(C(c2ccccc2)c2ccccc2)CC1 (stereo not drawn),-9.4*,i,0.18,i,-14,i,35%*,i,32%*
O=C(NC1CCCCCC1)C1CCCN(c2ncccn2)C1 (stereo not drawn),i,i,0.03,i,-5,i,nt,nt,nt
O=C1C(=O)N(CCS(=O)(=O)c2ccccc2)c2ccc(F)cc21,i,i,0.23,i,-11,i,nt,nt,nt
O=C(Cc1c(F)cccc1Cl)OCN1C(=O)c2ccccc2C1=O,i,i,-0.04,i,-3,i,nt,nt,nt
CCC1(O)CC(C(=O)OC)=NN1C(=O)c1ccccc1 (stereo not drawn),i,i,-0.33,i,-4,i,nt,nt,nt
CC(Cc1cccs1)NC(=S)Nc1ccc(Cl)c(Cl)c1 (stereo not drawn),i,i,-0.19,i,-6,i,nt,nt,nt
COc1ccccc1NC(=O)N1CCCC1C(=O)Nc1ccc2c(c1)OCO2 (stereo not drawn),i,i,-0.68,i,-14,i,nt,nt,nt
Cc1cc(C(=O)NCC(=O)OC(C(=O)Nc2cc(C(F)(F)F)ccc2Cl)c2ccccc2)ccc1[N+](=O)[O-] (stereo not drawn),-20*,i,0.54,-9.5*,-6,i,62%*,i,32%*
O=C(Nc1ccc(F)cc1)Nc1ccccc1NS(=O)(=O)c1cccs1,i,i,-0.1,i,-11,i,nt,nt,nt
CCN1CCN(c2ccc(S(=O)(=O)N3CCCCC3)cc2NC(=O)c2ccc(C)o2)CC1,i,i,2.3,i,-10,i,nt,nt,nt
